Calls of active or inactive are those of the source. The rule behind the calls is not given here.
Assays:
K562 [1] = test: Antiproliferative activity against human K562 cells at 1 uM after 72 hrs by MTT assay; type: functional, cell-based
K562 [2] = test: Antiproliferative activity against human K562 cells at 0.1 uM after 72 hrs by MTT assay relative to control; type: functional
HepG2 = test: Antiproliferative activity against human HepG2 cells after 72 hrs by MTT assay; type: functional, cell-based; details: HepG2, 72 h
In short: (§1)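 Cells seeded and held 24 h at 37 °C, 5% CO2, then exposed to a concentration series in medium with 0.1% DMSO for 72 h. MTT (5 mg/mL in PBS) added for 4 h and OD read at 490 nm. IC50 taken from dose-response curves; mean ± SD of at least three independent experiments.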

K562 [3] = test: Antiproliferative activity against human K562 cells after 72 hrs by MTT assay; type: functional, cell-based; details: K562, 72 h; in short: as §1
A549 = test: Antiproliferative activity against human A549 cells after 72 hrs by MTT assay; type: functional, cell-based; details: A549, 72 h; in short: as §1
H22 [4] = test: Antitumor activity against mouse H22 cells implanted in ICR mouse assessed as tumor growth inhibition at 30 mg/kg, iv administered once daily for 21 consecutive days relative to control; type: functional; details: read-out: TGI
In short: (§2)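 Male ICR mice, five weeks old, inoculated s.c. in the right flank with 1 × 10^6 H22 cells. After one day, randomized into groups of six. Given i.v. 15 or 30 mg/kg daily for 21 days in 10% DMF/2% Tween 80/88% saline, or 8 mg/kg every 2 days; vehicle control given i.v. Tumors excised and weighed; inhibition (%) = (1 − treated/control mean tumor weight) × 100.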

K562 [5] = test: Cell cycle arrest in human K562 cells assessed as accumulation at G2 phase at 0.1 uM after 48 hrs by propidium iodide staining based flow cytometry (reference value: 9.1%); type: functional
K562 [6] = test: Cell cycle arrest in human K562 cells assessed as accumulation at G2 phase at 0.05 uM after 48 hrs by propidium iodide staining based flow cytometry (reference value: 9.1%); type: functional
K562 [7] = test: Disruption of microtubule network in human K562 cells after 24 hrs by DAPI staining based immunofluorescent microscopic method; type: cell-based
In short: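 K562 cells exposed for 24 h to 0.1% DMSO vehicle or to 0.05, 0.10, 0.20 µM or 0.005, 0.010, 0.020 µM. Fixed in 4% paraformaldehyde, blocked with goat serum 20 min at room temperature, then anti-α-tubulin antibody 2 h at 37 °C. Fluorescent antibody staining, DAPI nuclear counterstain, fluorescence microscopy.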

K562 [8] = test: Cell cycle arrest in human K562 cells assessed as accumulation at G1 phase at 0.05 uM after 48 hrs by propidium iodide staining based flow cytometry (reference value: 60.77%); type: functional
H22 [9] = test: Antitumor activity against mouse H22 cells implanted in ICR mouse assessed as tumor growth inhibition administered iv once daily for 21 consecutive days; type: functional, organism-based; in short: as §2
K562 [10] = test: Induction of apoptosis in human K562 cells at 0.05 uM after 48 hrs by Annexin V-FITC/propidium iodide staining based flow cytometry (reference value: 1.46%); type: functional
In short: (§3)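 K562 cells treated 48 h at 0, 0.05, 0.1, 0.2 µM or 0, 0.005, 0.010, 0.020 µM. Washed in PBS, resuspended in Annexin V binding buffer and stained 15 min in the dark. Early plus late apoptotic fractions quantified by flow-cytometric quadrant analysis.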

K562 [11] = test: Cell cycle arrest in human K562 cells assessed as accumulation at S phase at 0.2 uM after 48 hrs by propidium iodide staining based flow cytometry (reference value: 30.13%); type: functional
H22 [12] = test: Antitumor activity against mouse H22 cells implanted in ICR mouse assessed as tumor growth inhibition at 15 mg/kg, iv administered once daily for 21 consecutive days relative to control; type: functional; details: read-out: TGI; in short: as §2
Mus musculus = test: Toxicity in ICR mouse implanted with mouse H22 cells assessed as decrease in body weight at 15 to 30 mg/kg, iv administered once daily for 21 consecutive days; type: organism-based; details: in vivo
In short: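 H22 s.c. allograft in male ICR mice, groups of six. Dosing i.v. at 15 or 30 mg/kg once daily for 21 days (10% DMF/2% Tween 80/88% saline), or 8 mg/kg once every 2 days. Body weight recorded every 2 days.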

HUVEC [13] = test: Antivascular activity against HUVEC assessed as reduction in wound closure after 24 hrs by phase contrast microscopic method; type: functional, cell-based; details: Homo sapiens
In short: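 Scratch wounds made with a sterile 200 µL pipette tip, then treated at 0.05, 0.10, 0.20 µM or 0.005, 0.010, 0.020 µM. Phase-contrast images taken at 0 h and 24 h after treatment.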

K562 [14] = test: Induction of apoptosis in human K562 cells after 48 hrs by Annexin V-FITC/propidium iodide staining based flow cytometry; type: functional, cell-based; in short: as §3
K562 [15] = test: Cell cycle arrest in human K562 cells assessed as accumulation at G1 phase at 0.1 uM after 48 hrs by propidium iodide staining based flow cytometry (reference value: 60.77%); type: functional
HUVEC [16] = test: Antivascular activity against HUVEC assessed as reduction in tube formation at 005 to 0.2 uM after 6 hrs by inverted microscopic based matrigel method; type: functional, cell-based; details: Homo sapiens
In short: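 Matrigel thawed at 4 °C overnight and polymerized 30 min at 37 °C. HUVECs in DMEM seeded at 50,000 cells/well, then exposed to compound or vehicle for 6 h at 37 °C. Tube morphology examined by inverted microscopy.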

K562 [17] = test: Cell cycle arrest in human K562 cells assessed as accumulation at S phase at 0.1 uM after 48 hrs by propidium iodide staining based flow cytometry (reference value: 30.13%); type: functional
K562 [18] = test: Cell cycle arrest in human K562 cells assessed as accumulation at G2 phase at 0.2 uM after 48 hrs by propidium iodide staining based flow cytometry (reference value: 9.1%); type: functional
K562 [19] = test: Cell cycle arrest in human K562 cells assessed as accumulation at S phase at 0.05 uM after 48 hrs by propidium iodide staining based flow cytometry (reference value: 30.13%); type: functional
K562 [20] = test: Induction of apoptosis in human K562 cells at 0.2 uM after 48 hrs by Annexin V-FITC/propidium iodide staining based flow cytometry (reference value: 1.46%); type: functional; in short: as §3
K562 [21] = test: Induction of apoptosis in human K562 cells at 0.1 uM after 48 hrs by Annexin V-FITC/propidium iodide staining based flow cytometry (reference value: 1.46%); type: functional; in short: as §3
K562 [22] = test: Cell cycle arrest in human K562 cells assessed as accumulation at G1 phase at 0.2 uM after 48 hrs by propidium iodide staining based flow cytometry (reference value: 60.77%); type: functional
K562 [23] = test: Cell cycle arrest in human K562 cells assessed as accumulation at G2/M phase after 48 hrs by propidium iodide staining based flow cytometry; type: functional
[24] = Inhibition of porcine brain tubulin polymerization after 30 mins by spectrophotometric method; parameters: species or system Sus scrofa
In short: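 Purified tubulin (2 mg/mL) in PEM buffer (80 mM PIPES pH 6.9, 0.5 mM EGTA, 2 mM MgCl2, 15% glycerol), preincubated on ice with compound or DMSO vehicle, then GTP added. Absorbance at 340 nm followed at 37 °C for 30 min. IC50 derived from area under the polymerization curve.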

SMILES: COc1ccc(/C=C/S(=O)(=O)c2cc(OC)c(OC)c(OC)c2)cc1
- Activity (K562 [1]): Active
- Activity (K562 [2]): Active

SMILES: COc1cc(S(=O)(=O)/C=C/c2ccc(N(C)C)cc2)cc(OC)c1OC
- Activity (K562 [1]): Active
- Activity (K562 [2]): Active

SMILES: COc1ccc(/C=C/[S+]([O-])c2cc(OC)c(OC)c(OC)c2)cc1N (stereo not drawn)
- IC50 (HepG2): 753 nM
- IC50 (K562 [3]): 746 nM
- IC50 (A549): 2350 nM

SMILES: COc1cc(S(=O)(=O)/C=C/c2ccc([N+](=O)[O-])cc2)cc(OC)c1OC
- Activity (K562 [1]): Active
- Activity (K562 [2]): Active

SMILES: CO/C(=C\c1ccc(OC)c(O)c1)S(=O)(=O)c1cc(OC)c(OC)c(OC)c1
- IC50 (HepG2): 599 nM
- IC50 (K562 [3]): 190 nM
- IC50 (A549): 2880 nM

SMILES: COc1cc(/C=C/S(=O)(=O)c2cc(OC)c(OC)c(OC)c2)cc(OC)c1OC
- Activity (K562 [1]): Active
- Activity (K562 [2]): Active

SMILES: COc1cc(S(=O)(=O)/C=C/c2ccc(O)c(O)c2)cc(OC)c1OC
- Activity (K562 [1]): Active
- Activity (K562 [2]): inactive

SMILES: COc1ccc(/C=C/S(=O)(=O)c2cc(OC)c(OC)c(OC)c2)cc1N
- inhibition in vivo at 30 mg/kg (H22 [4]): 65.4%
- Activity (K562 [5]): 16.15%
- Activity (K562 [6]): 13.05%
- Activity (K562 [7]): Dose-dependent effect
- Activity (K562 [8]): 53.07%
- TGI (H22 [9]): Dose-dependent effect
- Activity (K562 [10]): 17.88%
- Activity (K562 [11]): 38.31%
- inhibition in vivo at 15 mg/kg (H22 [12]): 53.4%
- Activity (Mus musculus): Non-Toxic
- IC50 (HepG2): 217 nM
- IC50 (K562 [3]): 128 nM
- Activity (HUVEC [13]): Dose-dependent effect
- Activity (K562 [14]): Dose-dependent effect
- Activity (K562 [15]): 47.15%
- Activity (HUVEC [16]): Active
- Activity (K562 [17]): 36.7%
- Activity (K562 [18]): 21.99%
- Activity (K562 [19]): 33.88%
- Activity (K562 [20]): 49.29%
- Activity (K562 [21]): 22.65%
- IC50 (A549): 606 nM
- Activity (K562 [22]): 39.7%
- Activity (K562 [23]): Dose-dependent effect
- IC50 [24]: 4250 nM

SMILES: COc1cc(S(=O)(=O)/C=C/c2ccc(O)cc2)cc(OC)c1OC
- Activity (K562 [1]): Active
- Activity (K562 [2]): Active

SMILES: COc1cc(S(=O)(=O)/C=C/c2ccc(F)cc2)cc(OC)c1OC
- Activity (K562 [1]): Active
- Activity (K562 [2]): Active

SMILES: COc1ccc(/C=C/S(=O)(=O)c2cc(OC)c(OC)c(OC)c2)cc1F
- Activity (K562 [1]): Active
- Activity (K562 [2]): Active

SMILES: COc1ccc(/C=C(\C)[S+]([O-])c2cc(OC)c(OC)c(OC)c2)cc1O (stereo not drawn)
- IC50 (HepG2): > 1000 nM
- IC50 (K562 [3]): > 1000 nM
- IC50 (A549): > 5000 nM

SMILES: COc1ccc(/C=C(\C#N)S(=O)(=O)c2cc(OC)c(OC)c(OC)c2)cc1O
- IC50 (HepG2): > 1000 nM
- IC50 (K562 [3]): > 1000 nM
- IC50 (A549): > 5000 nM
